ASAP1 GAP inh: inhibitors of human ASAP1 ArfGAP activity, primary screen, biochemical, fluorescence polarization; hit rate 0.19% among 360,000; ASAP1-stimulated ARF1 GTP hydrolysis, GDP FP detection; inhibition, % at 16.5 µM; in the data active = inhibition above about 25%;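 also: 0% = vehicle with enzyme and substrate and 100% = no enzyme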
ARFGAP1 inh: inhibitors of rat ARFGAP1 GAP activity, primary screen, biochemical, fluorescence polarization, GDP tracer. Arfgap1-stimulated ARF1 GTP hydrolysis, GDP FP detection. hit rate 0.26% among 360,000. inhibition, % at 16.5 µM. AID 651572, 2012;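 active = inhibition above a per-plate limit, mean inhibition of low control wells plus 3 SD, cut at about 25% in these data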;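 also: 0% = DMSO wells with enzyme and 100% = wells lacking Arfgap1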
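material = rat Arfgap1 catalytic domain, aa 1-136 | also added = human ARF1(Δ1-17)-GTP substrate | compound dosing = one concentration, 16.5 µM, DMSO 1.26% | times = GTP hydrolysis reaction 2 h at 25 °C | measured by = FP, GDP Alexa 633 tracer displaced from anti-GDP antibody, 620/688 nm | evaluation = percent inhibition of Arfgap1-stimulated GTP hydrolysis | replication = single well per compound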
Neddyl block: inhibitors of cullin neddylation, primary screen, biochemical, TR-FRET, uHTS, NAE and Ubc12; hit rate 0.58% among 360,000; inhibition, % at 25 µM; NEDD8-conjugating enzyme Ubc12 (Homo sapiens) + NEDD8-activating enzyme E1 regulatory …; in the data active = inhibition above about 36%
Target sequence (P61081 whole entry, looked up): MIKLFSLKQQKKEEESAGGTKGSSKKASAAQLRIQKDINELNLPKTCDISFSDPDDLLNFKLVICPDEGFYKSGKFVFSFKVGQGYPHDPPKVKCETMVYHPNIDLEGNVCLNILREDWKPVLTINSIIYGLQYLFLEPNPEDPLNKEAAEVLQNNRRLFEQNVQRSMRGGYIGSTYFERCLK
Target sequence (Q13564 whole entry, looked up): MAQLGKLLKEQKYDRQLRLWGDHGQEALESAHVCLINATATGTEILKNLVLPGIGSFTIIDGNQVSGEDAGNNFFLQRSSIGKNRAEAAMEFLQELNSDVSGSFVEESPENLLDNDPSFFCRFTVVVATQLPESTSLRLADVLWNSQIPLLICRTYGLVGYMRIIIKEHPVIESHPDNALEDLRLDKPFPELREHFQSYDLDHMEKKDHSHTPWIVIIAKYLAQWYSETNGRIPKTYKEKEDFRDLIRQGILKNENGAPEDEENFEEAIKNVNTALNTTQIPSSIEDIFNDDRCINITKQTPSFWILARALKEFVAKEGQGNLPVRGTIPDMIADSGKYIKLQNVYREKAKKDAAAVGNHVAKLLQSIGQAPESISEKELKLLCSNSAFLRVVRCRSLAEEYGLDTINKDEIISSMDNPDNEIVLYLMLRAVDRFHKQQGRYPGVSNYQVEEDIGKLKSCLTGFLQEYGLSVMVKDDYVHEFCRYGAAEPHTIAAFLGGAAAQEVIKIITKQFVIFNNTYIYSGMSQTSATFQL
Cardio protect: cardioprotection against H2O2-induced cell death, primary screen, uHTS, H9c2 cells, ATPLite luminescence; protection from H2O2 cell death, % at 20 µM; H9c2 cardiomyocytes, H2O2 injury protection, 2 h; hit rate 0.63% among 360,000;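 active = compounds giving at least 50% protection of heart cells from peroxide-induced death in the single-dose screen, raw or plate-pattern-corrected value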;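 also: 0% = DMSO wells with peroxide and 100% = DMSO wells without peroxide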
An asterisk follows results filed as active. A selection: hits, their analogues and other compounds. The true share with any hit is near 1.6%.

For N#CC1=C(N)N(c2ccccc2)C(c2ccco2)C1(C#N)C#N (stereo not drawn) the results were ASAP1 GAP inh -5.1, ARFGAP1 inh 5.9, Neddyl block 39.4* and Cardio protect 8.7.
CCCNC(=O)c1ccc2c(=O)c(O)c(-c3cccc(Br)c3)[nH]c2c1 was read as ASAP1 GAP inh 1.4, ARFGAP1 inh -0.6, Neddyl block 20.4 and Cardio protect 53.7*.
`CCOC(=O)N[C@@H](Cc1cccnc1)C(=O)N1CCC[C@H]1C(=O)NC1CCCC1` gave ASAP1 GAP inh -5.4 and ARFGAP1 inh 0.9.
COc1cccc(/C=N/NC(=O)c2oc3nc(-c4ccccc4)cc(-c4ccco4)c3c2N)c1 was read as ASAP1 GAP inh -2.7, ARFGAP1 inh 0.6, Neddyl block 34.2 and Cardio protect 56.3*.
Screening CNc1nc(-c2ccccn2)nnc1-c1ccccc1 returned ASAP1 GAP inh -4.7, ARFGAP1 inh -3.2, Neddyl block -6.8 and Cardio protect 51.7*.
`Cc1ccc(-c2nnc(Nc3ccccc3)c3ccccc23)cc1S(=O)(=O)NCC1CCCO1` (stereo not drawn) gave ASAP1 GAP inh 4.3, ARFGAP1 inh 13.5 and Cardio protect 28.7.
COCc1c(C(=O)Nc2ccc3nc(N4CCOCC4)sc3c2)oc2ccccc12 was read as ASAP1 GAP inh 18.8, ARFGAP1 inh 7.1, Neddyl block 32.2 and Cardio protect 63.5*.
For O=c1c(-c2ccccc2)c(O)c2cccc3c2n1CCC3 the results were ASAP1 GAP inh 2.2, ARFGAP1 inh 15.2, Neddyl block 44.5* and Cardio protect 7.9.
CCCCOCCCNC(=O)C[C@H]1C[C@@]2(C(=O)OC)C(=C[C@H](COCc3ccccc3)O[C@@H]2C)N(CCC2=CCCCC2)C1=O was read as ASAP1 GAP inh 2.2 and ARFGAP1 inh -6.1.
For COc1cccc(C(=O)Nc2c(C(N)=O)oc3ccccc23)c1 the results were ASAP1 GAP inh -5.2, ARFGAP1 inh 14.3, Neddyl block -20.8 and Cardio protect 111.2*.
Screening Cc1cccc(C)c1NC(=O)C1(C)CSCC(=O)N1CCCN1CCOCC1 (stereo not drawn) returned ASAP1 GAP inh -11.5, ARFGAP1 inh 9.2 and Neddyl block 4.5.
`COC(=O)[C@@]12CCCCN1[C@H](c1ccc(-c3cc(C(C)=O)cs3)c(OC)c1)[C@H]1C(=O)N(C)C(=O)[C@H]12` gave ASAP1 GAP inh 1.2, ARFGAP1 inh 5.5, Neddyl block -247.4 and Cardio protect 30.6.
Screening NC(Cc1ccc(C(F)(F)F)cc1)c1csc(NC(=O)NCCc2ccccc2)n1 (stereo not drawn) returned ASAP1 GAP inh 5.7, ARFGAP1 inh -1.6, Neddyl block 4.3 and Cardio protect -12.6.
Screening CSc1ccc(-c2nc3cnccn3c2Nc2ccc3c(c2)OCO3)cc1 returned Cardio protect 14.6.
`O=C(COC(=O)CCc1nc2ccccc2c(=O)[nH]1)Nc1ccc2c(c1)OCO2` gave ASAP1 GAP inh -0.2, ARFGAP1 inh -0.6, Neddyl block -2.8 and Cardio protect 51.8*.
NS(=O)(=O)c1ccc(CCNC(=O)c2ccc(C#CC3(O)CCCCC3)cc2)cc1 was read as ASAP1 GAP inh 9.2, ARFGAP1 inh 10.1, Neddyl block -3.7 and Cardio protect 71.4*.
`CCc1nc(Nc2ccncc2)c2oc3ccccc3c2n1` gave ASAP1 GAP inh 4.2, ARFGAP1 inh 0.0, Neddyl block 42.3* and Cardio protect 3.7.
`COc1ccc(-c2cc(C(=O)N3CCN(c4ncccn4)CC3)c3ccccc3n2)cc1OC` gave ASAP1 GAP inh 7.6, ARFGAP1 inh 4.1, Neddyl block 51.4* and Cardio protect 28.5.
`Cc1nn(-c2ccccc2)c(C)c1/C=N/NC(=O)c1cc(-c2ccccc2)n[nH]1` gave ASAP1 GAP inh 4.8, ARFGAP1 inh 17.5, Neddyl block 3.8 and Cardio protect 75.3*.
Screening O=C(NC(c1ccc(-c2ccccc2)cc1)c1cnccn1)C1CCN(Cc2cccs2)CC1 (stereo not drawn) returned ASAP1 GAP inh -1.3, ARFGAP1 inh 10.1, Neddyl block -8.1 and Cardio protect 22.5.
`COc1cccc(/C=N/NC(=O)Cn2nc(C)c([N+](=O)[O-])c2C)c1O` gave ASAP1 GAP inh -5.0, ARFGAP1 inh -0.1, Neddyl block -3.4 and Cardio protect 53.5*.
Screening Cc1[nH]c2ccccc2c1CCNC(=O)c1ccc2c(c1[N+](=O)[O-])C(=O)c1ccccc1C2=O returned ASAP1 GAP inh 11.7, ARFGAP1 inh 10.8, Neddyl block -23.9 and Cardio protect -9.5.
`CCOC(=O)C1=C(C)NC2=C(C(=O)c3ccccc32)C1c1ccc([N+](=O)[O-])o1` (stereo not drawn) gave ASAP1 GAP inh -10.0, ARFGAP1 inh 10.0, Neddyl block -33.3 and Cardio protect 60.9*.
Screening O=C1CC[C@@H](C(=O)N2CSC[C@@H]2C(=O)Nc2cccc(C(F)(F)F)c2)N1 returned ASAP1 GAP inh -12.0, ARFGAP1 inh -6.5, Neddyl block 1.7 and Cardio protect 5.2.
CCn1c(=O)c2cc(C(=O)N3CCOCC3)sc2c2ccccc21 was read as ASAP1 GAP inh -0.2, ARFGAP1 inh 12.4, Neddyl block 47.9* and Cardio protect 20.7.
COc1ccc(Cl)cc1NC(=O)CN(C)C(=O)Cc1n[nH]c(=O)c2ccccc12 was read as ASAP1 GAP inh 6.1, ARFGAP1 inh -8.1, Neddyl block 8.5 and Cardio protect 100.4*.
Screening Cc1ncc(CO)c(/C=N/NC(=O)c2cc(Br)ccc2O)c1O returned ASAP1 GAP inh -6.2, ARFGAP1 inh -0.1, Neddyl block 16.4 and Cardio protect 50.1*.
For Cc1cc(C)c(S(=O)(=O)N2CCN(C(=O)c3cc(=O)[nH]c4ccccc34)CC2)c(C)c1 the results were ASAP1 GAP inh 3.1, ARFGAP1 inh -5.0, Neddyl block 21.3 and Cardio protect 62.7*.
Cc1nn(-c2ccccc2)c(N2CCCC2)c1/C=N/n1cnc2scc(-c3ccccc3)c2c1=O was read as ASAP1 GAP inh 5.6, ARFGAP1 inh -3.0, Neddyl block 16.8 and Cardio protect 61.5*.
For O=C(C(=O)N1CCC(CNS(=O)(=O)c2ccccc2)CC1)c1cc2ccccc2o1 the results were ASAP1 GAP inh 3.4 and ARFGAP1 inh -6.1.
`COC(=O)[C@]12C[C@H](CC(=O)NCC3CCCCC3)C(=O)N(Cc3ccccc3)C1=C[C@H](C1CCCC1)O[C@@H]2C` gave ASAP1 GAP inh 8.0 and ARFGAP1 inh 15.0.
Cc1nnc2n(-c3ccccc3)c(=O)c3c4c(sc3n12)CC(C)CC4 (stereo not drawn) was read as ASAP1 GAP inh 0.8, ARFGAP1 inh -5.5, Neddyl block -16.1 and Cardio protect 0.9.
For CCOC(=O)c1cnc2c(C)cccc2c1NCCc1ccc(OC)c(OC)c1 the results were ASAP1 GAP inh 12.1, ARFGAP1 inh -7.0, Neddyl block 7.8 and Cardio protect -8.9.

Bioassay records from PubChem.
